Experiments:
[1] = biological target: Beta-3 adrenergic receptor (Homo sapiens, UniProt P13945); assay: Agonist activity at human beta3 adrenoceptor transfected in CHO cells assessed as cyclic AMP accumulation after 45 mins by fluorescence polarization assay; type: cell-based
L5178Y = assay: Genotoxicity against mouse L5178Y cells in presence of rat liver metabolic activation system; type: toxicity, cell-based
In short: (§1)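 Acetate and 4-biphenylsulfonate salts screened in Ames and mouse lymphoma L5178Y assays, with and without a rat liver metabolic activation system.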

Salmonella typhimurium = assay: Genotoxicity in Salmonella typhimurium by Ames assay; type: toxicity, organism-based; conditions: salmonella enterica subsp. enterica serovar typhimurium; in short: as §1
[2] = biological target: 5-hydroxytryptamine receptor 1B (Homo sapiens, UniProt P28222); assay: Binding affinity to human 5HT1B receptor
Chain of 5-hydroxytryptamine receptor 1B (P28222 whole entry): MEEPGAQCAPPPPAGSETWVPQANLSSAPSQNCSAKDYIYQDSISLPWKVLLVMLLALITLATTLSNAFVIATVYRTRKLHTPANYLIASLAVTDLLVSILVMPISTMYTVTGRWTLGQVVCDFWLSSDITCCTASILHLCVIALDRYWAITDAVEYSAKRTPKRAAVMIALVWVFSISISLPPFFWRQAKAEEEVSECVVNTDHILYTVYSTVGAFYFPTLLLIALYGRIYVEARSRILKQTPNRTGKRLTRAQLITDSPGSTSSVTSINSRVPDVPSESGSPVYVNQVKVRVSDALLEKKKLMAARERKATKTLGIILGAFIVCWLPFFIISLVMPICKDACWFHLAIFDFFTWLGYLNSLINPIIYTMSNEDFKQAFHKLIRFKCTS

[3] = biological target: T1, 5-hydroxytryptamine receptor 1A (Homo sapiens, UniProt P08908); assay: Binding affinity to human 5HT1A receptor
T1 sequence (P08908 whole entry): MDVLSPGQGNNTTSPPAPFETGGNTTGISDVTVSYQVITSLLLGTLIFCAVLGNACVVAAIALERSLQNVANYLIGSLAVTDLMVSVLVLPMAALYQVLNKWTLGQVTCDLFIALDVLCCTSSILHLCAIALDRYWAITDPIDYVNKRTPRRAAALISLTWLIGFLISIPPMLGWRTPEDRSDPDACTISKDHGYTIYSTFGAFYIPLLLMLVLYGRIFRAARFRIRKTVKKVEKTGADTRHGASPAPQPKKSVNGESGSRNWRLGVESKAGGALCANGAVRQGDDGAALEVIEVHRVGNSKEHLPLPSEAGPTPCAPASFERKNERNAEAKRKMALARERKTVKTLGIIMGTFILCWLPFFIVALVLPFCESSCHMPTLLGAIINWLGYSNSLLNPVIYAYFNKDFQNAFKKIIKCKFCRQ

Hepatocyte = assay: Drug metabolism in human hepatocytes assessed as metabolite M7 formation at 12.5 uM after 2 hrs by LC-MS/MS analysis; type: ADME, cell-based
In short: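 Human hepatocytes incubated with substrate at 12.5 μM for 2 h. Products characterized by LC–MS/MS on a C18 column, 5–95% acetonitrile gradient in water with 0.1% formic acid over 8 min. Metabolites numbered by elution order. Abundance is semiquantitative from peak heights (low/medium/high), assuming equal analyte response.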

[4] = Drug metabolism in human hepatocytes at 1 uM after 2 hrs by LC-MS/MS analysis; type: ADME, cell-based, Hepatocyte; conditions: read-out: Drug metabolism
In short: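 Human hepatocytes incubated with substrate at 1 μM for 2 h; percentage turnover of parent determined.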

[5] = Ratio of drug uptake from blood to plasma in human; type: ADME
In short: (§2)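 In vitro partitioning of the compound into the cellular fraction of rat, dog and human blood, reported as the blood:plasma ratio.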

[6] = Ratio of drug uptake from blood to plasma in dog; type: ADME, Canis lupus familiaris; in short: as §2
[7] = Plasma protein binding in guinea pig; type: ADME, cell-free, Cavia porcellus; conditions: read-out: PPB (converted)
[8] = Plasma protein binding in rat; type: ADME, cell-free; conditions: read-out: PPB (converted)
Cytochrome P450 1A2 = biological target: T2, Cytochrome P450 1A2 (Homo sapiens, UniProt P05177); assay: Inhibition of human CYP1A2 expressed in Escherichia coli; type: ADME
T2 sequence (P05177 whole entry): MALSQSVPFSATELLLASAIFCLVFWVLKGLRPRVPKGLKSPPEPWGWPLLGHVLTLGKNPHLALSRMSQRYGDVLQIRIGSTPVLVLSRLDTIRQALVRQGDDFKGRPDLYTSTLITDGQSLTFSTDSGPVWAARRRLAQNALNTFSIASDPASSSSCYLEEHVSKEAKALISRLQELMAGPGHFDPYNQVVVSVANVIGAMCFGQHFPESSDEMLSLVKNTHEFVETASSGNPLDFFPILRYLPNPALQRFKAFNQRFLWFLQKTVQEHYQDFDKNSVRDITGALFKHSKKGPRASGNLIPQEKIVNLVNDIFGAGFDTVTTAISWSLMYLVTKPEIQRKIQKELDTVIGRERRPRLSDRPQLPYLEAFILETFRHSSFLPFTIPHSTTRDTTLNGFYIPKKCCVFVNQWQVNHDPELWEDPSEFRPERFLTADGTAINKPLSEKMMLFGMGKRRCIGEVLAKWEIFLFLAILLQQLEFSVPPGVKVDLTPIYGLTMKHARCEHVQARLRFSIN
In short: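 Human CYP isoforms expressed in E. coli; IC50 from n = 3. Probe substrates diethoxyfluorescein and 7-benzyloxyquinoline are stated for CYP3A4.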

Rattus norvegicus = assay: Clearance in Han Wistar rat at 0.25 mg/kg, iv up to 7 hrs by LC-MS/MS analysis relative to liver blood flow; type: ADME, organism-based; set-up: dose 0.25 mg/kg, route intravenous; conditions: in vivo
In short: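 Han Wistar rats dosed 0.25 mg/kg intravenously; plasma sampled at various times up to 7 h postdose. Clearance expressed as percentage of liver blood flow.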

[9] = Volume of distribution at steady state in beagle dog at 0.05 mg/kg, iv up to 8 hrs by LC-MS/MS analysis; type: ADME, organism-based, Canis lupus familiaris; set-up: dose 0.05 mg/kg, route intravenous; conditions: in vivo, read-out: Vdss
In short: (§3)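 Beagle dogs dosed 0.05 mg/kg intravenously; plasma collected at various time points up to 8 h postdose.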

[10] = Plasma clearance in beagle dog at 0.05 mg/kg, iv up to 8 hrs by LC-MS/MS analysis; type: ADME, organism-based, Canis lupus familiaris; set-up: dose 0.05 mg/kg, route intravenous; in short: as §3

Chain of Beta-3 adrenergic receptor (P13945 whole entry): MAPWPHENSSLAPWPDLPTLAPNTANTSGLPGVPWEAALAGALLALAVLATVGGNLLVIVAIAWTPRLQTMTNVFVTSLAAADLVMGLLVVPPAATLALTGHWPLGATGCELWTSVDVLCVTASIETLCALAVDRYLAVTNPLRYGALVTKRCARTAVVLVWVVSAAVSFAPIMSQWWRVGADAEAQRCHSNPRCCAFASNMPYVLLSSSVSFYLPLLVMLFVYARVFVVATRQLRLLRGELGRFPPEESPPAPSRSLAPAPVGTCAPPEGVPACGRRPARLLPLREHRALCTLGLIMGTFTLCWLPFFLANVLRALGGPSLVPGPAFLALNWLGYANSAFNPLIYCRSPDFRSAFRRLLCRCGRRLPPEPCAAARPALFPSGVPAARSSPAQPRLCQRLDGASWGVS

CC(=O)O.O=S(=O)(c1cccc(CCCCOCCCCCCNC[C@H](O)c2ccc(O)c(CO)c2)c1)C1CCCC1
EC50 [1]: 0.794 µM
Activity (L5178Y): Non-toxic
Activity (Salmonella typhimurium): Non-toxic
IC50 [2]: 0.1 µM
IC50 [3]: 0.1 µM
Drug metabolism (Hepatocyte): Active
metabolised at 2 h, 1 µM [4]: 90%
blood plasma ratio [5]: 0.65
blood plasma ratio [6]: 0.6
fraction unbound [7]: 0.03
fraction unbound [8]: 0.02
IC50 (Cytochrome P450 1A2): > 100 µM
CL (Rattus norvegicus): 62%
Vd [9]: 0.1 L/kg
clearance [10]: 3.7 mL/min/kg

Source: ChEMBL document CHEMBL3124822, “Discovery of a rapidly metabolized, long-acting β(2) adrenergic receptor agonist with a short onset time incorporating a sulfone group suitable for once-daily dosing” (J Med Chem, 2014)
